High-throughput results deposited in PubChem by several laboratories.
IDE inh – human IDE inhibitors in live cells, primary screen, fluorescence polarization, HEK cells, FAbetaB substrate; Insulin-degrading enzyme (Homo sapiens), P14735; FAbetaB cleavage; inhibition, % at 5.59 µM; 320,000 compounds, 0.41% hits; AID 434962, 2010;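 active means percent inhibition above the average of all tested compounds plus 3 SD, set per screening campaign, cut at about 16% in these data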;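 further: IDE supplied by intact live HEK cells; FP after avidin binding of uncleaved biotin substrate so inhibition keeps polarization high; 0% = DMSO wells and 100% = 60 µM reference IDE inhibitor Ii1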
Target sequence (P14735 whole entry, looked up): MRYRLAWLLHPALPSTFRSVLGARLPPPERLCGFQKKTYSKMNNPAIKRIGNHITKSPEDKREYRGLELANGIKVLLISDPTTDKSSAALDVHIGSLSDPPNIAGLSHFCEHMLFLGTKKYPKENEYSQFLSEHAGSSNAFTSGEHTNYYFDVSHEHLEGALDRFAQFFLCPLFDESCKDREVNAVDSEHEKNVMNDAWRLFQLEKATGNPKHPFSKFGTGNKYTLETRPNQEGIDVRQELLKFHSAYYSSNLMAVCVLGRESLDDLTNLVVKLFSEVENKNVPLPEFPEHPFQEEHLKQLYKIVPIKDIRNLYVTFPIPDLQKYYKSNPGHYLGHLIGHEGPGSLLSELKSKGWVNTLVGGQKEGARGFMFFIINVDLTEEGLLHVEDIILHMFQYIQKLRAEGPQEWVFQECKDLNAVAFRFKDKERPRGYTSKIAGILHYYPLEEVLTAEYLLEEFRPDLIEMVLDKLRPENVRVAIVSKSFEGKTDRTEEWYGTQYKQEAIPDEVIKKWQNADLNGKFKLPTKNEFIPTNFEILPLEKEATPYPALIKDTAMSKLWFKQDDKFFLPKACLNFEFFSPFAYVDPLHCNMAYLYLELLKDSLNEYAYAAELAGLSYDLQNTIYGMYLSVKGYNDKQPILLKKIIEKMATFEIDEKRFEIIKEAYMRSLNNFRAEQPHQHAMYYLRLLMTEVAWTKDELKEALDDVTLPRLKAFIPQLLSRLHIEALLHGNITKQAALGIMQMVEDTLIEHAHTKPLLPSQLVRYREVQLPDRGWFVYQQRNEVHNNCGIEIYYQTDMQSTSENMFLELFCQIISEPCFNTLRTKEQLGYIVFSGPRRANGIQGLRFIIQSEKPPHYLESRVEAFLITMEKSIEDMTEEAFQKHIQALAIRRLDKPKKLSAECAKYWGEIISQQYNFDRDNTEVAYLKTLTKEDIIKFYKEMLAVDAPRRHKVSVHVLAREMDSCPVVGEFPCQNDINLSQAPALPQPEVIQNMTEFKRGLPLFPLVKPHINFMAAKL
CSN inh – inhibitors of CSN-mediated cullin deneddylation, primary screen, biochemical, fluorescence polarization, uHTS; inhibition, % at 12.5 µM; AID 651999, 2013; Purified CSN, SCF-Nedd8-OG deneddylation; 360,000 compounds, 0.38% hits; COP9 signalosome complex subunit 5 (Homo sapiens), Q92905;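 active means pattern-corrected inhibition above about 35%, with an unprinted fluorescence ratio check between 0.5 and 1.5, limit read from the data, passing the limit was not always enough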;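 further: 0% = enzyme with substrate and 100% = substrate without enzyme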
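Assay system: purified human Csn5 enzyme expressed in HEK293T cells; measure: % inhibition; also added: SCFSkp2-Nedd8OG substrate at 10 nM final; technique: fluorescence polarization; times: reaction 90 min, room temperature; medium: Tris buffer pH 7.5, NaCl, DTT, Tween-20, trehalose, ovalbumin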
Rpn11 block – Rpn11 (PSMD14) deubiquitinase inhibitors, primary screen, biochemical, fluorescence polarization, uHTS; 360,000 compounds, 0.59% hits; inhibition, % at 20 µM; 26S proteasome non-ATPase regulatory subunit 14 (Homo sapiens), O00487; AID 588493, 2011; human 26S proteasome, Ub4-pepOG fluorescence polarization; 20S core pre-blocked with epoxomicin;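 active means inhibition at 20 µM, scaled to each plate's controls, above about 33%, limit read from the data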
TPT1 inh – Candida albicans TPT1 enzyme inhibitors, primary screen, biochemical, fluorescence polarization. recombinant caTPT1, FP RNA substrate dephosphorylation. AID 1962, 2009. inhibition, % at 5 µM. 300,000 compounds, 0.81% hits;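 active means inhibition above the mean of all tested compounds plus 3 SD, set per screening campaign, cut at about 24% in these data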;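 further: plate controls were DMSO alone for no effect and ferristatin control at 100 nM for full effect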
IDE cell activ – human IDE activators in live cells, primary screen, fluorescence polarization, HEK cells, FAbeta-B substrate; Insulin-degrading enzyme (Homo sapiens), P14735; FAbeta-B cleavage; 0% vehicle, 100% cell-free pure enzyme wells; activation, % at 5.96 µM; 340,000 compounds, 0.073% hits;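 active means activation above the mean of all tested compounds plus 3 SD, set per screening campaign, cut at about 17% in these data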
HNF4A DNA FP – change in binding of human HNF4A to DNA, primary screen, biochemical, fluorescence polarization, FITC-DNA; activity change, % at 10 µM; 360,000 compounds, 0.3% hits; 1 h; Hepatocyte nuclear factor 4-alpha (Homo sapiens), P41235; AID 1224865, 2016; in the data active means activity change above about 30%, passing the limit was not always enough
Numbers without * were called inactive; . = no result shown; + = active, no number. A selection: hits, their analogues and other compounds. The true share with any hit is near 1.7%.

SMILES	IDE inh	CSN inh	Rpn11 block	TPT1 inh	IDE cell activ	HNF4A DNA FP
O=C(CN(C1CCCCC1)S(=O)(=O)c1ccc(F)cc1)NCC1CCCO1 (stereo not given)	.	7.2	5.7	.	-0.2	0.2
COc1ccc(CNC(=O)C[C@H]2C[C@H](C(=O)N3CCOCC3)[C@@]3(CCC4CCCC4)c4[nH]c5cc(CCC(=O)N(C)C)ccc5c4CCN3C2=O)cc1OC	.	-1.3	0.8	.	4.6	0.5
OCCNc1nc2ccccc2n1CC(O)c1ccccc1 (stereo not given)	-2.1	-5.7	-12.5	2.0	7.6	120.3*
CCOC(=O)CSc1nnc(-c2ccc(OC)cc2)n1CC	-0.1	-4.8	5.2	-4.0	4.1	0.8
O=C1/C(=C/c2cccnc2)CCC/C1=C\c1cccnc1	5.5	.	.	0.9	.	.
C=CCN1CC(C(=O)N2CCC(Cc3ccc(Cl)cc3)(C(=O)OCC)CC2)CC1=O (stereo not given)	6.6	1.5	-2.7	-0.9	-6.0	35.9*
O=C(O)COc1ccccc1C=NNc1ccc([N+](=O)[O-])cc1S(=O)(=O)Nc1ccc(Cl)cc1	-2.4	3.7	16.7	.	4.4	7.2
COC(=O)[C@]12CCCCC=C1N(Cc1ccc3c(c1)OCO3)C(=O)[C@H](CC(=O)NCCC(C)C)C2	.	4.7	.	.	.	3.5
COc1ccccc1N1CCN(C(=O)CSc2ncccc2-c2nc3ccccc3[nH]2)CC1	1.3	22.6	31.3	13.2	-1.1	25.0
CC(=O)c1ccc(NC(=O)c2cn(-c3ccccc3)nc2-c2ccncc2)cc1	0.8	-0.1	5.3	4.3	5.0	-2.0
C=CCNC(=O)/C(C#N)=C/c1c(N2CCCCCC2)nc2ccccn2c1=O	2.3	56.7*	1.8	1.6	0.7	0.7
COc1ccc2c(c1)c(C(=O)N/N=C/c1cccc(Br)c1)c(C)n2C	17.5*	-2.4	3.2	0.0	-6.3	4.5
COc1cc(/C=N/NS(=O)(=O)c2ccc(C)c([N+](=O)[O-])c2)cc([N+](=O)[O-])c1O	4.2	-0.8	9.4	-6.3	1.5	-4.3
Cc1ccc(-c2nc(N3CCN(C)CC3)c3ccccc3n2)cc1	3.4	2.8	4.1	-0.7	0.7	-0.6
Cc1[nH]c2ccccc2c1C(=O)c1cc(Cc2ccccc2)sc1N	.	6.4	.	.	.	2.2
CCCCN(C(=O)COc1ccc(F)cc1)c1c(N)n(CC(C)C)c(=O)[nH]c1=O	.	1.6	4.1	.	.	2.2
CCCCC[C@@H](C)N1C[C@H](COCc2ccccc2)Oc2cc(N3CC[C@H](N(C)C)C3)ccc2S1(=O)=O	.	-0.6	.	.	.	6.8
Cc1csc(SCC(=O)Nc2cccc(S(=O)(=O)N3CCCC3)c2)n1	0.0	106.5*	-5.0	2.1	-1.4	-2.8
O=C(NNc1ncnc2sccc12)c1ccc(Cl)cc1	1.8	-3.3	2.5	1.1	.	3.0
C=CCC[C@@H](Cc1ccc(F)cc1)C(=O)OCCNC(=O)[C@H](CC=C)CC(=O)NCCO	0.6	-3.6	-2.5	.	-2.2	-3.9
CCCCCC[n+]1ccccc1/C=C/c1ccc(N(C)C)cc1	.	99.8	.	.	.	120.7*
CCOC(=O)c1ccc(N/C=C/C(=O)c2ccc(OC)c(OC)c2)cc1	-1.7	100.8*	2.0	0.6	5.7	-2.0
CC(C)(C)NC(=O)C(c1ccc(-c2ccccc2)cc1)n1c(=O)c(-c2ccco2)nc2ccccc21 (stereo not given)	.	28.3	.	.	.	46.0*
FC(F)(F)c1ccc(N2CCOCC2)c(Nc2nc3ccccc3n3cnnc23)c1	6.3	4.7	1.7	0.2	1.6	29.8*
Cc1c(Cl)cccc1NC(=S)Nc1ccc2[nH]c(=O)[nH]c2c1	7.3	-3.0	-7.5	-1.1	0.8	38.9*
CN1CCN(c2cc(CNC[C@H]3O[C@@H](n4cnc5c(=O)[nH]c(N)nc54)[C@H](O)[C@@H]3O)ccc2F)CC1	.	3.9	-3.5	.	.	3.0
